Reference: ChEMBL document CHEMBL1146219, “Synthesis and evaluation of novel radioiodinated benzamides for malignant melanoma” (J Med Chem, 2007)

Legend:
Conditions in all cases: in vivo
[1] = Biodistribution in melanoma of B16F0 tumor bearing C57BL/6J mouse at 0.37-0.74 MBq, iv after 6 hrs; assay type: ADME, organism-based, B16-F0
In short: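 Female C57BL/6J mice (15-18 g) carrying s.c. B16F0 flank tumors (0.1 mL of 3 × 10⁶ viable cells per mL in Ca²⁺/Mg²⁺-free PBS, inoculated at 6-7 weeks, used 10 days later). [¹²³I]tracer 0.37-0.74 MBq in saline, 100 µL, tail-vein i.v. Groups of n = 5 killed at 1-72 h. Organs weighed and γ-counted, carcass activity also counted, values as %ID/g.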

[2] = system: Liver; assay: Biodistribution in liver of B16F0 tumor bearing C57BL/6J mouse at 0.37-0.74 MBq, iv after 6 hrs; assay type: ADME, organism-based
In short: (§1)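 Female C57BL/6J mice (15-18 g) were given B16F0 cells subcutaneously in the left flank (0.1 mL of 3 × 10⁶ viable cells/mL in Ca²⁺/Mg²⁺-free PBS) at 6-7 weeks and used after ten days. [¹²³I]benzamide (0.37-0.74 MBq, 100 µL, saline) was injected via the tail vein. Groups of n = 5 were killed by CO₂ and cervical dislocation. Organs were weighed and γ-counted, and the carcass was counted too.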

[3] = system: Liver; assay: Biodistribution in liver of B16F0 tumor bearing C57BL/6J mouse at 0.37-0.74 MBq, iv after 24 hrs; assay type: ADME, organism-based; in short: as §1
[4] = system: Liver; assay: Biodistribution in liver of B16F0 tumor bearing C57BL/6J mouse at 0.37-0.74 MBq, iv after 48 hrs; assay type: ADME, organism-based; in short: as §1
[5] = system: Liver; assay: Biodistribution in liver of B16F0 tumor bearing C57BL/6J mouse at 0.37-0.74 MBq, iv after 72 hrs; assay type: ADME, organism-based; in short: as §1
[6] = system: Kidney; assay: Biodistribution in kidney of B16F0 tumor bearing C57BL/6J mouse at 0.37-0.74 MBq, iv after 1 hr; assay type: ADME, organism-based; in short: as §1
[7] = system: Kidney; assay: Biodistribution in kidney of B16F0 tumor bearing C57BL/6J mouse at 0.37-0.74 MBq, iv after 6 hrs; assay type: ADME, organism-based; in short: as §1
[8] = system: Kidney; assay: Biodistribution in kidney of B16F0 tumor bearing C57BL/6J mouse at 0.37-0.74 MBq, iv after 72 hrs; assay type: ADME, organism-based; in short: as §1
[9] = system: Lung; assay: Biodistribution in lung of B16F0 tumor bearing C57BL/6J mouse at 0.37-0.74 MBq, iv after 1 hr; assay type: ADME, organism-based; in short: as §1
[10] = system: Lung; assay: Biodistribution in lung of B16F0 tumor bearing C57BL/6J mouse at 0.37-0.74 MBq, iv after 24 hrs; assay type: ADME, organism-based; in short: as §1
[11] = system: Lung; assay: Biodistribution in lung of B16F0 tumor bearing C57BL/6J mouse at 0.37-0.74 MBq, iv after 48 hrs; assay type: ADME, organism-based; in short: as §1
[12] = system: Heart; assay: Biodistribution in heart of B16F0 tumor bearing C57BL/6J mouse at 0.37-0.74 MBq, iv after 1 hr; assay type: ADME, organism-based; in short: as §1
[13] = system: Heart; assay: (§2) Biodistribution in heart of B16F0 tumor bearing C57BL/6J mouse at 0.37-0.74 MBq, iv after 6 hrs; assay type: ADME, organism-based; in short: as §1
[14] = system: Heart; assay: Biodistribution in heart of B16F0 tumor bearing C57BL/6J mouse at 0.37-0.74 MBq, iv after 72 hrs; assay type: ADME, organism-based; in short: as §1
[15] = system: Brain; assay: Biodistribution in brain of B16F0 tumor bearing C57BL/6J mouse at 0.37-0.74 MBq, iv after 1 hr; assay type: ADME, organism-based; in short: as §1
[16] = system: Brain; assay: Biodistribution in brain of B16F0 tumor bearing C57BL/6J mouse at 0.37-0.74 MBq, iv after 6 hrs; assay type: ADME, organism-based; in short: as §1
[17] = system: Brain; assay: Biodistribution in brain of B16F0 tumor bearing C57BL/6J mouse at 0.37-0.74 MBq, iv after 24 hrs; assay type: ADME, organism-based; in short: as §1
[18] = system: Brain; assay: Biodistribution in brain of B16F0 tumor bearing C57BL/6J mouse at 0.37-0.74 MBq, iv after 48 hrs; assay type: ADME, organism-based; in short: as §1
[19] = system: Brain; assay: Biodistribution in brain of B16F0 tumor bearing C57BL/6J mouse at 0.37-0.74 MBq, iv after 72 hrs; assay type: ADME, organism-based; in short: as §1
[20] = system: Blood; assay: Biodistribution in blood of B16F0 tumor bearing C57BL/6J mouse at 0.37-0.74 MBq, iv after 1 hr; assay type: ADME, organism-based; in short: as §1
[21] = system: Blood; assay: Biodistribution in blood of B16F0 tumor bearing C57BL/6J mouse at 0.37-0.74 MBq, iv after 72 hrs; assay type: ADME, organism-based; in short: as §1
[22] = Biodistribution in tumor of B16F0 tumor bearing C57BL/6J mouse at 0.37-0.74 MBq, iv after 1 hr in presence of haloperidol; assay type: ADME, organism-based, B16-F0
In short: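 B16F0 tumor-bearing C57BL/6J mice, groups of n = 5, given haloperidol 1 mg/kg i.v. 5 min before the i.v. [¹²³I]tracer (0.37-0.74 MBq). Killed at 1 or 24 h. Tissues γ-counted as for biodistribution and compared with untreated controls by one-way ANOVA, significance p < 0.01.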

[23] = Biodistribution in eye of B16F0 tumor bearing C57BL/6J mouse at 0.37-0.74 MBq, iv after 24 hrs in presence of haloperidol; assay type: ADME, organism-based
In short: (§3)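 Haloperidol blocking in B16F0-bearing C57BL/6J mice: 1 mg/kg haloperidol was given iv 5 min before the iv [¹²³I]benzamide (0.37-0.74 MBq). Groups of n = 5 were killed at 1 or 24 h. Tissues were weighed and γ-counted as in the biodistribution study and compared with untreated controls by one-way ANOVA, with p < 0.01 taken as significant.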

[24] = system: Liver; assay: Biodistribution in liver of B16F0 tumor bearing C57BL/6J mouse at 0.37-0.74 MBq, iv after 1 hr in presence of haloperidol; assay type: ADME, organism-based; in short: as §3
[25] = system: Kidney; assay: Biodistribution in kidney of B16F0 tumor bearing C57BL/6J mouse at 0.37-0.74 MBq, iv after 24 hrs in presence of haloperidol; assay type: ADME, organism-based; in short: as §3
[26] = system: Lung; assay: Biodistribution in lung of B16F0 tumor bearing C57BL/6J mouse at 0.37-0.74 MBq, iv after 1 hr in presence of haloperidol; assay type: ADME, organism-based; in short: as §3
[27] = system: Lung; assay: Biodistribution in lung of B16F0 tumor bearing C57BL/6J mouse at 0.37-0.74 MBq, iv after 24 hrs in presence of haloperidol; assay type: ADME, organism-based; in short: as §3
[28] = system: Blood; assay: Biodistribution in blood of B16F0 tumor bearing C57BL/6J mouse at 0.37-0.74 MBq, iv after 24 hrs in presence of haloperidol; assay type: ADME, organism-based
[29] = system: Brain; assay: Biodistribution in brain of B16F0 tumor bearing C57BL/6J mouse at 0.37-0.74 MBq, iv after 24 hrs in presence of haloperidol; assay type: ADME, organism-based
[30] = Biodistribution in melanoma of B16F0 tumor bearing C57BL/6J mouse at 0.37-0.74 MBq, iv after 3 hrs; assay type: ADME, organism-based, B16-F0; in short: as §1
[31] = system: Liver; assay: Biodistribution in liver of B16F0 tumor bearing C57BL/6J mouse at 0.37-0.74 MBq, iv after 3 hrs; assay type: ADME, organism-based; in short: as §1
[32] = system: Lung; assay: Biodistribution in lung of B16F0 tumor bearing C57BL/6J mouse at 0.37-0.74 MBq, iv after 3 hrs; assay type: ADME, organism-based; in short: as §1
[33] = system: Heart; assay: as §2; assay type: ADME, organism-based; in short: as §1; remark: listed apart in the source
[34] = system: Blood; assay: Biodistribution in blood of B16F0 tumor bearing C57BL/6J mouse at 0.37-0.74 MBq, iv after 3 hrs; assay type: ADME, organism-based; in short: as §1

Drug uptake [1]: 8.4 % ID/g
Drug uptake [2]: 1.8 % ID/g
Drug uptake [3]: 0.47 % ID/g
Drug uptake [4]: 0.38 % ID/g
Drug uptake [5]: 0.25 % ID/g
Drug uptake [6]: 21.6 % ID/g
Drug uptake [7]: 1.2 % ID/g
Drug uptake [8]: 0.1 % ID/g
Drug uptake [9]: 1.9 % ID/g
Drug uptake [10]: 0.1 % ID/g
Drug uptake [11]: 0.08 % ID/g
Drug uptake [12]: 0.98 % ID/g
Drug uptake [13]: 0.75 % ID/g
Drug uptake [14]: 0.06 % ID/g
Drug uptake [15]: 0.07 % ID/g
Drug uptake [16]: 0.03 % ID/g
Drug uptake [17]: 0.01 % ID/g
Drug uptake [18]: 0.01 % ID/g
Drug uptake [19]: 0.01 % ID/g
Drug uptake [20]: 1.2 % ID/g
Drug uptake [21]: 0.05 % ID/g
Drug uptake [22]: 6.1 % ID/g
Drug uptake [23]: 18.7 % ID/g
Drug uptake [24]: 15.6 % ID/g
Drug uptake [25]: 0.03 % ID/g
Drug uptake [26]: 1.54 % ID/g
Drug uptake [27]: 0.02 % ID/g
Drug uptake [28]: 0.02 % ID/g
Drug uptake [29]: 0.002 % ID/g
Drug uptake [30]: 9.7 % ID/g
Drug uptake [31]: 5 % ID/g
Drug uptake [32]: 0.95 % ID/g
Drug uptake [33]: 0.54 % ID/g
Drug uptake [34]: 0.95 % ID/g
Structure (SMILES): CCCCN(C)CCCCNC(=O)c1cc([123I])c(NC(C)=O)cc1OC
